Published values gathered from unrelated publications.
Lines come from different studies, so protocols differ.
Target: Serine/threonine-protein kinase LATS1 (LATS1, Homo sapiens, UniProt O95835)
Sequence (O95835 1-1130, as in one of the studies): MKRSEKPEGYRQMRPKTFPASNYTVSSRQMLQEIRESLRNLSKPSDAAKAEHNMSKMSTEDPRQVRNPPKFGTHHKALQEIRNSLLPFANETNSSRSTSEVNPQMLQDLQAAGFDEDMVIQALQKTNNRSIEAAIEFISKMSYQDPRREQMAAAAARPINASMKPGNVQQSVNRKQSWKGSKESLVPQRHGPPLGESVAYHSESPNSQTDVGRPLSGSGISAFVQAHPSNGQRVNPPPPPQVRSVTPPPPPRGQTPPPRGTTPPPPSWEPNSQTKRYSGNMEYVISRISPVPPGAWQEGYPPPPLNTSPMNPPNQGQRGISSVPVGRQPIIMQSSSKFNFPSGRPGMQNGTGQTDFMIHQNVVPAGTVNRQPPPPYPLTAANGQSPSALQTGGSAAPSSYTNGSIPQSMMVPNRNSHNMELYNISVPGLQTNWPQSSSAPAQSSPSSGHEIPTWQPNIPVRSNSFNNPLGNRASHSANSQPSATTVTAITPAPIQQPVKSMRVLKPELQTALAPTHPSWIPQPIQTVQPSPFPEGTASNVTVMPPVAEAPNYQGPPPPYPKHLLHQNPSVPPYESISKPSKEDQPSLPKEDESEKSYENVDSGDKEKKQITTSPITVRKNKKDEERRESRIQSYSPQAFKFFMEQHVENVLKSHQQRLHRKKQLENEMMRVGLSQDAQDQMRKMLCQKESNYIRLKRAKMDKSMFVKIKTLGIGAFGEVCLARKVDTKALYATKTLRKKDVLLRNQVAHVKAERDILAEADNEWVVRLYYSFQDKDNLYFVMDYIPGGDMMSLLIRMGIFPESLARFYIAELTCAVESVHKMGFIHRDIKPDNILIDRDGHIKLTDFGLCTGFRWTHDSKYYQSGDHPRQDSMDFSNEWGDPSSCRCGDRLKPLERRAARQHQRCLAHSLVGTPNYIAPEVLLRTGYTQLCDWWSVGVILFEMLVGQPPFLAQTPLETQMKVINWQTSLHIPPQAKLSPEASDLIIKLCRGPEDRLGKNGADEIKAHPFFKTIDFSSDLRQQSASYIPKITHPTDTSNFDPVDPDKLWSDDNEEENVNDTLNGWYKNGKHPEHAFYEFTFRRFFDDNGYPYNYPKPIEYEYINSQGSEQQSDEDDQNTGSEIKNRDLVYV

Structure (SMILES)	test	setting	remaining binding
CN(C)c1ncnc(-c2ccc3nc(Nc4cc(CN5CCN(C(=O)CC(F)(F)F)CC5)ccn4)[nH]c3c2)c1Cl	cell-free assay, competition with immobilised ligand	1 µM	95%
C[C@@H]1CCN(c2nccc(-c3cnn4ncccc34)n2)C1	binding	1 µM	100%
CCCCN(CCCC)C(=O)CN1C[C@@H](c2cc(OC)c3c(c2)OCO3)[C@H](C(=O)O)[C@H]1CC(C)(C)CCC	cell-free assay, competition with immobilised ligand	1 µM	75.2%
N[C@H]1CCN(c2nccc(-c3cnn4ncccc34)n2)C1	binding	1 µM	100%
CCN1CCN(Cc2ccc(C(=O)Nc3ccc(C)c(Oc4ccc5c(c4)CC(=O)N5)c3)cc2C(F)(F)F)CC1	binding, competition with immobilised ligand	1 µM	94%
Cc1cnn2ncc(-c3ccnc(N(C)C)n3)c2c1	binding	1 µM	48%
c1cncc(-c2cccc(Nc3nccc(NC4CCCCC4)n3)c2)c1	binding, competition with immobilised ligand	10 µM	19%
Cc1cc(NC(=O)c2cccc(S(F)(F)(F)(F)F)c2)cc(-n2ccn3nc(-c4cccnc4)cc23)c1	cell-free assay, competition with immobilised ligand	1 µM	100%
c1cnn2ncc(-c3ccnc(N4CCC45COC5)n3)c2c1	binding	1 µM	88%
Nc1ncc2c(n1)-c1c([nH]c3ccc(C#CC4CC4)cc13)CCCC2	binding, competition with immobilised ligand	1 µM	92%
FC(F)(F)Oc1cccc(-c2cnc3ccc(-c4ccncc4)nn23)c1	cell-free assay, competition with immobilised ligand	5 µM	100%
COc1cc(-c2cn(C3CCc4c(F)cccc4N(CC(F)(F)F)C3=O)nn2)ccc1-n1cnc(C)c1 (centres unmarked)	cell-free assay, competition with immobilised ligand	1 µM	93%
CN(C)c1ncc(F)c(-c2cnn3ncccc23)n1	binding	1 µM	100%
O=C(Nc1ccc(Oc2ccc(F)cc2)cc1)N1CCc2ncccc2[C@H]1c1ccc(F)cc1	cell-free assay, competition with immobilised ligand	1 µM	86%
CN(C)c1nccc(-c2cnc3ncccn23)n1	binding	1 µM	100%
O=C(NCCCN1CCOCC1)c1ccc(Nc2ncc(Cl)c(-c3ccc(Cl)s3)n2)cc1	binding, competition with immobilised ligand	1 µM	42%
Cc1nc(Cc2cccc(C(F)(F)F)c2)sc1-c1ccc(C(N)=O)nc1	cell-free assay, competition with immobilised ligand	1 µM	100%
COc1cnc(Nc2cccc(S(N)(=O)=O)c2)nc1N1CCN(c2ccccc2)CC1	binding, competition with immobilised ligand	1 µM	100%
Cc1cnc(Nc2ccc(C(=O)N3CCC(N4CCCC4)CC3)cc2)nc1-c1cc2ccccc2s1	binding, competition with immobilised ligand	1 µM	89%
O=C(Nc1c[nH]nc1C(=O)NC1CCNCC1)c1cc(F)cc(F)c1	binding, competition with immobilised ligand	1 µM	100%
